# Assay results collected from several papers.
# Compare with care: the assays were run in different laboratories.
# Target: Ephrin type-A receptor 3 (EPHA3, Homo sapiens, UniProt P29320)
# Sequence (P29320 21-983, as in one of the studies): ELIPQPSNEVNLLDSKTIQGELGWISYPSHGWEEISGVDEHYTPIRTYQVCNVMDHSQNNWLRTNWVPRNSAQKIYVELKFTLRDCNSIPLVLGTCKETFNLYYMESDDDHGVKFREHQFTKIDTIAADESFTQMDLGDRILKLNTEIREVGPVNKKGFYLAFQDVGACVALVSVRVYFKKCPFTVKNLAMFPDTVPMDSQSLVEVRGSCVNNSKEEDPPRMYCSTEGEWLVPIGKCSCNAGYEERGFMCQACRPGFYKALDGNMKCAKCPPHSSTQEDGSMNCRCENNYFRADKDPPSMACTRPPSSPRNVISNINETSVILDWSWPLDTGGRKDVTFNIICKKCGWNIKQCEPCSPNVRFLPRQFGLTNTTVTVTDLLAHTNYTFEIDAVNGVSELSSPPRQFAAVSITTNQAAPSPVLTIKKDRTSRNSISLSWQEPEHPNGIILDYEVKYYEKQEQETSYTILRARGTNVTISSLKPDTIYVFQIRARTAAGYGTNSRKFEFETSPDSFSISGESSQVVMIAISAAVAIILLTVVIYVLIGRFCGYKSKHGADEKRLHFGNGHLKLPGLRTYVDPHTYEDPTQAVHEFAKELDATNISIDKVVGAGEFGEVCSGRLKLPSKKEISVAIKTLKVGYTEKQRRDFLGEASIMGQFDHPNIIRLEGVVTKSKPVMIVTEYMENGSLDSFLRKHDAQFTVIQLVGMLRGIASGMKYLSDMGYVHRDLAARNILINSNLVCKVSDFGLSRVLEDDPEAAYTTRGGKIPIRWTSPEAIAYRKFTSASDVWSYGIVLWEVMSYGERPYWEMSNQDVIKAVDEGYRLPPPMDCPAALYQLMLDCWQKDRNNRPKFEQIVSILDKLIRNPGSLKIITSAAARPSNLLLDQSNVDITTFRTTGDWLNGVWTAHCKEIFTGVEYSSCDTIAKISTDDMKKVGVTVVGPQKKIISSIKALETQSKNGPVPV
Compound,assay,setting,remaining binding [%]
N[C@@H]1CCN(c2nccc(-c3cnn4ncccc34)n2)C1,binding,1 µM,100
c1cncc(-c2cccc(Nc3nccc(NC4CCCCC4)n3)c2)c1,"binding, competition with immobilised ligand",10 µM,68
COc1cnc(Nc2cccc(S(N)(=O)=O)c2)nc1N1CCN(c2ccccc2)C(=O)C1,"binding, competition with immobilised ligand",1 µM,98
O=C(c1ccc(Nc2ncc(Cl)c(-c3ccc(Cl)s3)n2)cc1)N1CCC(N2CCCC2)CC1,"binding, competition with immobilised ligand",1 µM,68
C[C@@H](c1ccc(-n2cnc3c(N)ncnc32)cc1)N1CCc2nn(C)c(Cc3ccccc3)c2C1=O,"binding, competition with immobilised ligand",0.1 µM,83
COc1ccc2c(O[C@@H]3C[C@H]4C(=O)N[C@]5(C(=O)O)CC5/C=C\CCCCC[C@H](NC(=O)OC5CCCC5)C(=O)N4C3)cc(-c3csc(NC(=O)C(C)C)n3)nc2c1C (some centres unmarked),"cell-free assay, competition with immobilised ligand",1 µM,97
Cc1cnn2ncc(-c3ccnc(N(C)C)n3)c2c1,binding,1 µM,84
O=C(NCC1CCOCC1)c1n[nH]cc1NC(=O)c1c(F)cccc1F,"binding, competition with immobilised ligand",1 µM,82
F[C@@H]1CCN(c2nccc(-c3cnn4ncccc34)n2)C1,binding,1 µM,90
Nc1ncc2c(n1)-c1c([nH]c3ccc(C#CC4CC4)cc13)CCCC2,"binding, competition with immobilised ligand",1 µM,100
C[C@H](c1ccnc(Nc2nc3ccc(-c4cc(N(C)C)ncn4)cc3[nH]2)c1)N1CCN(C(=O)CC(F)(F)F)CC1,"cell-free assay, competition with immobilised ligand",0.1 µM,100
c1cnn2ncc(-c3ccnc(N4CCC45COC5)n3)c2c1,binding,1 µM,68
Cn1nc(C(=O)NCc2ccc(C(=O)O)cc2)cc1-c1ccc2[nH]ccc2c1,"cell-free assay, competition with immobilised ligand",0.1 µM,89
O=C(c1ccc(Nc2ncc(Cl)c(-c3cc4ccccc4s3)n2)cc1)N1CCC(N2CCCC2)CC1,"binding, competition with immobilised ligand",1 µM,84
C[C@H](NC(=O)c1cnc2n1[C@](C)(Cc1ccc(C#N)cc1)C(=O)N2c1cc(Cl)c(F)c(Cl)c1)C(=O)NC1(c2ccccn2)CC1,"cell-free assay, competition with immobilised ligand",1 µM,88
C[C@@H]1CCN(c2nccc(-c3cnn4ncccc34)n2)C1,binding,1 µM,61
CC1=C(C#N)[C@@H](c2ccc3[nH]nc(C)c3c2)C(C#N)=C(c2ccc(Cl)cc2)N1,"cell-free assay, competition with immobilised ligand",1 µM,100
CNC(=O)[C@@H]1CC[C@@H](n2c(-c3ccc4cnccc4c3)nc3ccc(C(=O)NCc4cccc(C(N)=O)c4)cc32)C1,"binding, competition with immobilised ligand",1 µM,96
CN(C)c1nccc(-c2cnc3ncccn23)n1,binding,1 µM,100
Cc1nc(C2CCN(C(=O)c3ccc(OC(F)(F)F)cc3N)CC2)c2ncc(N3CCN(C)CC3)cc2n1,"cell-free assay, competition with immobilised ligand",1 µM,92
